What was measured:
LDLR = test: Aβ-induced soluble LDLR in HBMEC media upon MMP9 inhibition; assay type: cell-based, human; conditions: Aβ(1-42) 2μM plus inhibitor 1μM, 48 hours at 37°C, ELISA, n = 3
LRP1 = test: Aβ-induced soluble LRP1 in HBMEC media upon MMP9 inhibition; assay type: cell-based, human; conditions: Aβ(1-42) 2μM plus inhibitor 1μM, 48 hours at 37°C, ELISA, n = 3
[1] = test system: in vitro model of the BBB (HBMEC monolayer); test: Paracellular marker; assay type: cell-based, human; conditions: each SB-3CT concentration (0.1, 0.5, 1, 5, 10μM), data not shown
Procedure, shortened: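 HBMEC were seeded at 100,000 cells/cm² on fibronectin-coated (4 µg/cm²) 0.4 µm-pore inserts (0.3 cm²) to form a polarized monolayer. Inserts holding test compound were exposed to wells with 10 kD lucifer yellow dextran at 37 °C. Basolateral was sampled at time 0 and apical at 0, 30 and 60 min (basolateral-to-apical). Apparent permeability = 1/AC0 × dQ/dt, compared with control.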

apoE-TR mice = test: Mouse Aβ BBB clearance model: human Aβ; assay type: in vivo; conditions: SB-3CT 25 mg/kg i.p., plasma human Aβ(1-42) ELISA, n = 4
HBMEC = test: LDH cytotoxicity assay in HBMEC extracellular media; assay type: cell-based, human; conditions: 48 hours at 37°C, data not shown

Row | Compound | reduction of soluble LDLR levels compared to Aβ alone (LDLR) | decrease of soluble LRP1 levels compared to Aβ alone (LRP1) | BBB monolayer integrity: movement of 10kDa lucifer yellow dextran vs control [1] | extent of Aβ BBB elimination in SB-3CT-treated apoE4-TR mice versus apoE3-TR animals (apoE-TR mice) | LDH release (HBMEC; 20μM Aβ) | cellular toxicity (LDH cytotoxicity assay) (HBMEC; Aβ concentrations 0 to 2μM)
1 | CNC(=O)[C@@H](NC(=O)[C@H](CC(C)C)[C@H](O)C(=O)NO)C(C)(C)C [marimastat] | approximately 40% |  |  |  |  | 
2 | O=S(=O)(CC1CS1)c1ccc(Oc2ccccc2)cc1 (stereo not shown) [SB-3CT] | approximately 40% | approximately 40% | no difference | the same as that observed in the apoE3-TR animals |  | 
3 | Aβ(1-42): unlabeled human beta-amyloid (1-42) peptide, purchased from Invitrogen, used in monomeric form |  |  |  |  | significant increase in LDH release | no cellular toxicity was observed
